Measurements taken from article PMC11757046 (Journal of medicinal chemistry, 2025).

Experiments:
Format in all cases: cell-based, human
SH-SY5Y cells [1] = assay: Detoxification of external aldehyde Ia; details: then 20 μM Ia 24 h, relative to Ia only; for fold increase in cell viability against Ia: 1 mM detox agent 3 h
How it was run: (§1)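 SH-SY5Y cells grown in DMEM/F12 with 10% FBS and seeded in 96-well plates for ~48 h at 37 °C, 5% CO2. They were pretreated with the test compound in fresh medium, washed twice, then exposed to the aldehyde in medium at 37 °C. Viability was read by SRB at 510 and 565 nm, background-subtracted. Fold change is % viable over aldehyde-only wells. Mean ± SD, n = 6, one-way ANOVA.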

SH-SY5Y cells [2] = assay: Detoxification of external aldehyde IIa; details: IIa 150 μM; relative to IIa only
How it was run: as §1

SH-SY5Y cells [3] = assay: Protection of MPP+-inhibited cells; details: then 1 mM MPP+ 24 h, relative to MPP+ only
SH-SY5Y cells [4] = assay: Intracellular reactive oxygen species assay; details: for intracellular ROS level relative to untreated control: MPP+-inhibited cells, DCFDA fluorometric assay
SH-SY5Y cells [5] = assay: NAD+/NADH ratio assay; details: MPP+-inhibited cells; negative control 68%
[6] = Protection of MPP+-inhibited cells; details: human
SH-SY5Y cells [7] = assay: JC-10 mitochondrial membrane potential assay; details: MPP+-inhibited cells
SH-SY5Y cells [8] = assay: Aldehyde quantification assay in MPP+-treated cells

For `O=C1O[C@H]([C@@H](O)CO)C(O)=C1O` [Asc, sodium ascorbate], the “fold increase in cell viability against Ia” value (SH-SY5Y cells [1]) was “negligible change”, the “fold improvement in cell viability against IIa” value (from here on “fold improvement”) (SH-SY5Y cells [2]) was “none of the conventional detox agents” and the “fold increase in cell viability against MPP+” value (from here on “fold increase … against MPP+”) (SH-SY5Y cells [3]; 1 mM detox agent 3 h) was 1.1 fold.
With `NCCC(=O)N[C@@H](Cc1cnc[nH]1)C(=O)O` [Car, carnosine] the “fold increase in cell viability against Ia” value (SH-SY5Y cells [1]) was 1.3 fold, the “fold improvement” value (SH-SY5Y cells [2]) was “none of the conventional detox agents” and the “fold increase … against MPP+” value (SH-SY5Y cells [3]; 1 mM detox agent 3 h) was 1.2 fold. The “intracellular ROS level relative to untreated control” value (SH-SY5Y cells [4]) was 7.5 × and the “intracellular NAD+ content (NAD+ %)” value (SH-SY5Y cells [5]) was “negligible effect”.
For `CCCCCC(O)C=CC=O` (centres unmarked) [Ia, 4-hydroxynon-2-enal], the “ROS levels after treatment with the aldehyde” value (SH-SY5Y cells [4]; SH-SY5Y cells treated with Ia) was “significantly increased ROS levels”.
In the case of `N[C@@H](Cc1ccc(O)c(O)c1)C(=O)O` [L-Dopa, levodopa], the “fold improvement” value (SH-SY5Y cells [2]) is reported as “none of the conventional detox agents” and the “fold increase … against MPP+” value (SH-SY5Y cells [3]; 50 μM detox agent 3 h) is reported as 1.2 fold.
For `C[n+]1ccc(-c2ccccc2)cc1.[I-]` [MPP^+, 1-methyl-4-phenylpyridinium iodide], the viability at 24 h, 1 mM [6] was 54%, the “intracellular ROS level relative to untreated control” value (SH-SY5Y cells [4]) was 9.1 × and the “intracellular NAD+ content (NAD+ %)” value (SH-SY5Y cells [5]) was 27%. For the same compound, the “MMP, red/green fluorescence ratio (JC-10)” value (SH-SY5Y cells [7]) was 0.2, the “aldehyde concentration relative to untreated cells” value (SH-SY5Y cells [8]) was “about 44 ×” and the “aldehyde concentration in cells” value (SH-SY5Y cells [8]; Ir2mito used with HCOONa) was 89 nmol/10^6 cells.
For `CC(C)(O)c1nc2ccc(Cl)cc2cc1N` [Rep, reproxalap], the “change in cell viability against Ia” value (SH-SY5Y cells [1]; 50 μM detox agent 3 h) was “negligible change”, the “fold improvement” value (SH-SY5Y cells [2]) was “none of the conventional detox agents” and the “fold increase … against MPP+” value (SH-SY5Y cells [3]; 50 μM detox agent 3 h) was 1.3 fold. The “intracellular ROS level relative to untreated control” value (SH-SY5Y cells [4]) was 5.1 ×, the “intracellular NAD+ content (NAD+ %)” value (SH-SY5Y cells [5]) was 41% and the “MMP, red/green fluorescence ratio (JC-10)” value (SH-SY5Y cells [7]) was 0.4.
